Test results: article PMC4207537 (Journal of Medicinal Chemistry, 2014)
Converted amounts (≈) assume the structure as drawn.

Columns and labels:
[1] = system: S. aureus Newman; assay: microbe, parasite or virus in culture; format: cell-based; settings: Staphylococcus aureus, read-out: MIC against S. aureus Newman
[2] = system: S. aureus Newman; assay: Time kill experiments; format: cell-based, Staphylococcus aureus; settings: for type of killing (bactericidal / bacteriostatic): time kill, up to 24 h
[3] = system: S. aureus Newman; assay: Macromolecular synthesis; format: cell-based, Staphylococcus aureus; settings: 4× MIC
[4] = system: S. aureus Newman; assay: Membrane potential, DiOC2; format: cell-based, Staphylococcus aureus; settings: DiOC2(3); up to 4× MIC
In short: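 Flow cytometry with the membrane-potential probe DiOC2(3) on S. aureus Newman grown in Mueller–Hinton II to OD600nm ≈ 0.3 and exposed to test compound. CCCP served as positive control and vancomycin as negative control. Three biological replicates were run.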

[5] = target: T1, E. coli topoisomerase I (Escherichia coli, UniProt P06612); assay: Relaxation activity of E. coli topoisomerase I; format: biochemical
T1 sequence (P06612 1-865): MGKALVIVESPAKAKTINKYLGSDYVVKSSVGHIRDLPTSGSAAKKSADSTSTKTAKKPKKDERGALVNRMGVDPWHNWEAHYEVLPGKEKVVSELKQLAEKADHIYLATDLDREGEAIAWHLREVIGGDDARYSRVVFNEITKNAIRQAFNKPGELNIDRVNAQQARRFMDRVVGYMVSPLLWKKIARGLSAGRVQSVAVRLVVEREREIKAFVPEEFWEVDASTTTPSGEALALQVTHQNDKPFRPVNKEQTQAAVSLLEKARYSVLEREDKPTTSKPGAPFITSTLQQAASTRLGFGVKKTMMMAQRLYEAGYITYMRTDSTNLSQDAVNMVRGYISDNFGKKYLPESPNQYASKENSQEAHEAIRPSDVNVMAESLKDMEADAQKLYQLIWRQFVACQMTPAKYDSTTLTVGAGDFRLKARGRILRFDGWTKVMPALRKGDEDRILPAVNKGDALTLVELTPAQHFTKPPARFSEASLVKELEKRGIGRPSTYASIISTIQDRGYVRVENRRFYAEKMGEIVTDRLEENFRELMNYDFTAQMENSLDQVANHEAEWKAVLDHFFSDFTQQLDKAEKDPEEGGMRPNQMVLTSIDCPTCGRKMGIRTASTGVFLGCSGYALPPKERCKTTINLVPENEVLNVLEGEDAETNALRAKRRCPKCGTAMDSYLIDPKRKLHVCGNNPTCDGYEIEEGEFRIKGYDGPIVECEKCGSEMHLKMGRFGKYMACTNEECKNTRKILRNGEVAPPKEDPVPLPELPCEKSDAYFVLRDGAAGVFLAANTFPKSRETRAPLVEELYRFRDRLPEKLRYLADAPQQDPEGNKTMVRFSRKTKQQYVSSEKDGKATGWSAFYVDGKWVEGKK

[6] = target: E. coli topoisomerase IV (Escherichia coli, UniProt P0AFI2+P20083); assay: E. coli topoisomerase IV decatenation assay; format: biochemical
[7] = system: Gram-positive bacteria tested (E. faecalis, MSSA, and MRSA); assay: MIC range over the Gram-positive bacteria tested; format: cell-based, Enterococcus faecalis, Staphylococcus aureus; settings: range over E. faecalis and S. aureus (MSSA, MRSA) strains
[8] = system: M. tuberculosis (H37Rv); assay: MIC, microbroth dilution, M. tuberculosis; format: cell-based; settings: Mycobacterium tuberculosis, read-out: MIC M. tuberculosis (H37Rv)
[9] = target: Mycobacterium tuberculosis MurE ligase; settings: read-out: MurE ligase IC50; ATP-dependent MurE ligase; cited from earlier work
[10] = system: multidrug-resistant (MDR) strains of clinically relevant Staphylococcus aureus; settings: natural olympicin A; cited from earlier work
[11] = system: Clostridium difficile; settings: synthetic olympicin A; cited from earlier work
[12] = system: S. aureus Newman; assay: Selection of spontaneous mutants; format: cell-based, Staphylococcus aureus; settings: concentrations between 1× and 4× MIC
[13] = system: E. faecalis (ATCC 33186); assay: microbe, parasite or virus in culture; format: cell-based; settings: Enterococcus faecalis, ATCC33186, read-out: MIC E. faecalis (ATCC 33186)

Chain of E. coli topoisomerase IV (P0AFI2 whole entry): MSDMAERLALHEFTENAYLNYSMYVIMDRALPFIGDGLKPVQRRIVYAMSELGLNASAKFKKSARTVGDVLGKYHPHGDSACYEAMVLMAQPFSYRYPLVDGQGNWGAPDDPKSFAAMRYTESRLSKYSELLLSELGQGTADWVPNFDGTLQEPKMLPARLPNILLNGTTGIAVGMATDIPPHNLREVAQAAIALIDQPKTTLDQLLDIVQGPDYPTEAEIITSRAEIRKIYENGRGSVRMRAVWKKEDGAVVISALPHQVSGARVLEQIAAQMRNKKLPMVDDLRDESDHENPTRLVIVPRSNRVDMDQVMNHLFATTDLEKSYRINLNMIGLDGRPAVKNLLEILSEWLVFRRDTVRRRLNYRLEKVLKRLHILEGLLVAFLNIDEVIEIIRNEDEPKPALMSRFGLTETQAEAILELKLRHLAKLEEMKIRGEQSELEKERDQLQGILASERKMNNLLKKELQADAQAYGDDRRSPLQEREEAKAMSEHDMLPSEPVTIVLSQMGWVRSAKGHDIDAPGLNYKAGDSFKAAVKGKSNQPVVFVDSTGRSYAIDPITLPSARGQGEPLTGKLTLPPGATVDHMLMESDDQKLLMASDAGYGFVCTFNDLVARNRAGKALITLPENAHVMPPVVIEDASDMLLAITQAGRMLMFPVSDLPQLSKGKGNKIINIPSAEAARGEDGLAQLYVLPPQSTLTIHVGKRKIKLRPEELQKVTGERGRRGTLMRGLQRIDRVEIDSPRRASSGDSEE
Chain of E. coli topoisomerase IV (P20083 whole entry): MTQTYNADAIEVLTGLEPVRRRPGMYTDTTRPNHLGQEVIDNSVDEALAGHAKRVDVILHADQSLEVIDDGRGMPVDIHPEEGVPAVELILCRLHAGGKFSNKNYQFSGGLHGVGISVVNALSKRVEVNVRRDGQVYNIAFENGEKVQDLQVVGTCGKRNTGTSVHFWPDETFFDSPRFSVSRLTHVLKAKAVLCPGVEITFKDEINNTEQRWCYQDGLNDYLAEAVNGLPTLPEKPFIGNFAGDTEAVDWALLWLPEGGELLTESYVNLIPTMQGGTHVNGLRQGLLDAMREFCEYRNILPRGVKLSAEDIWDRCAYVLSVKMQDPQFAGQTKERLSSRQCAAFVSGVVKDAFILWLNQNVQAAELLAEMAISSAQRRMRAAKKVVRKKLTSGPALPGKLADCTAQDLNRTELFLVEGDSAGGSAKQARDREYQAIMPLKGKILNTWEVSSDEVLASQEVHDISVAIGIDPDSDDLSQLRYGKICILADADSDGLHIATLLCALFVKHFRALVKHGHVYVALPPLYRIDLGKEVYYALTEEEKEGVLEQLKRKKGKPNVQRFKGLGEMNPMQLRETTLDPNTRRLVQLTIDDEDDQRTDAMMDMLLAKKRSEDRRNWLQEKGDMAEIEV

## O=C(/C=C/c1ccc(N2CCCCC2)cc1)c1ccc(O)cc1O [Compound 8d, (E)-1-(2,4-Dihydroxyphenyl)-3-(4-(piperidin-1-yl)phenyl)prop-2-en-1-one]
[1]
  MIC: 6.25 µg/mL (≈ 19.3 µM)
[2]
  type of killing (bactericidal / bacteriostatic): entirely bacteriostatic
[3]
  effect on macromolecular synthesis (DNA, RNA, protein): Several key biosynthetic processes were simultaneously inhibited
[4]
  effect on membrane potential: dissipated the membrane potential
[5]
  IC50: > 500 µM
[6]
  IC50: 500 to 1000 µM

## CC[C@H]1OC(=O)[C@H](C)[C@@H](O[C@H]2C[C@@](C)(OC)[C@@H](O)[C@H](C)O2)[C@H](C)[C@@H](O[C@@H]2O[C@H](C)C[C@H](N(C)C)[C@H]2O)[C@](C)(O)C[C@@H](C)C(=O)[C@H](C)[C@@H](O)[C@]1(C)O [erythromycin]
[1]
  MIC: 0.78 µg/mL (≈ 1.06 µM)

## O=C(O)c1cn(C2CC2)c2cc(N3CCNCC3)c(F)cc2c1=O [ciprofloxacin]
[1]
  MIC: 0.25 µg/mL (≈ 0.754 µM)

## CCCCCCCCOc1ccccc1C1CC(=O)c2ccc(O)cc2O1 (stereo not drawn) [Compound 8k, 7-Hydroxy-2-(2-(octyloxy)phenyl)chroman-4-one]
[5]
  IC50: > 500 µM
[6]
  IC50: > 1000 µM

## CC(C)=CCCC(C)CC1CC(=O)c2c(O)cccc2O1 (stereo not drawn) [Compound 3l, 2-(2,6-Dimethylhept-5-en-1-yl)-5-hydroxychroman-4-one]
[7]
  MIC range against Gram-positive bacteria tested: not active

## CC[C@H](C)C(=O)c1c(O)cc(O)cc1OC/C=C(\C)CCC=C(C)C [Compound 2a, (S,E)-1-(2-((3,7-Dimethylocta-2,6-dien-1-yl)oxy)-4,6-dihydroxyphenyl)-2-methylbutan-1-one]
[8]
  MIC: 200 µg/mL (≈ 577 µM)
[3]
  effect on macromolecular synthesis (DNA, RNA, protein): Several key biosynthetic processes were simultaneously inhibited
[4]
  effect on membrane potential: dissipated the membrane potential
[5]
  IC50: > 500 µM
[6]
  IC50: 30 to 60 µM
[9]
  IC50: 75 µM
[10]
  MIC against a panel of MDR S. aureus strains: 0.5 to 1 µg/mL
  previously reported anti S. aureus activity (MIC): 0.5 to 1 µg/mL
[11]
  MIC against Clostridium difficile: 1 to 2 µg/mL

## CC1(C)C2CC=C(/C=C/C(=O)c3ccc(O)cc3O)C1C2 (stereo not drawn) [Compound 3g, (E)-1-(2,4-Dihydroxyphenyl)-3-(6,6-dimethylbicyclo[3.1.1]hept-2-en-2-yl)prop-2-en-1-one]
[2]; at its MIC (1×)
  time required to achieve a 3 log reduction in cells: up to 24 h
[2]
  type of killing (bactericidal / bacteriostatic): concentration-dependent killing
[12]
  frequency of spontaneous mutants: could not be selected
[3]
  effect on macromolecular synthesis (DNA, RNA, protein): Several key biosynthetic processes were simultaneously inhibited
[4]
  effect on membrane potential: dissipated the membrane potential
[5]
  IC50: > 500 µM
[6]
  IC50: 60 to 120 µM

## CCCCCCCC1CC(=O)c2c(O)cc(O)cc2O1 (stereo not drawn) [Compound 5f, 2-Heptyl-5,7-dihydroxychroman-4-one]
[5]
  IC50: > 500 µM
[6]
  IC50: 120 to 250 µM

## CCCCCCOc1ccccc1C1CC(=O)c2ccc(O)cc2O1 (stereo not drawn) [Compound 8j, 2-(2-(Hexyloxy)phenyl)-7-hydroxychroman-4-one]
[5]
  IC50: > 500 µM
[6]
  IC50: > 1000 µM

## CCC(C)C(=O)c1c(O)cc(O)cc1OC/C=C(\C)CCC=C(C)C (stereo not drawn) [Compound 2b, (E)-1-(2-((3,7-Dimethylocta-2,6-dien-1-yl)oxy)-4,6-dihydroxyphenyl)-2-methylbutan-1-one]
[13]
  MIC: 1.56 µg/mL (≈ 4.5 µM)

## CC1(C)C2CC=C(C3CC(=O)c4ccc(O)cc4O3)C1C2 (stereo not drawn) [Compound 3j, 2-(6,6-Dimethylbicyclo[3.1.1]hept-2-en-2-yl)-7-hydroxychroman-4-one]
[7]
  MIC range against Gram-positive bacteria tested: largely inactive

## C/C(=C\C(=O)OCCCCCCCCC(=O)O)C[C@@H]1OC[C@H](C[C@@H]2O[C@H]2[C@@H](C)[C@H](C)O)[C@@H](O)[C@H]1O [mupirocin, reference compound]
[2]
  type of killing (bactericidal / bacteriostatic): either bacteriostatic or slowly bactericidal

## CCCCCCOc1ccccc1/C=C/C(=O)c1ccc(O)cc1O [Compound 8b, (E)-1-(2,4-Dihydroxyphenyl)-3-(2-(hexyloxy)phenyl)prop-2-en-1-one]
[5]
  IC50: > 500 µM
[6]
  IC50: 60 to 120 µM

## CC(C)=CCCC(C)CC1CC(=O)c2c(O)cc(O)cc2O1 (stereo not drawn) [Compound 5j, 2-(2,6-Dimethylhept-5-en-1-yl)-5,7-dihydroxychroman-4-one]
[12]
  frequency of spontaneous mutants: could not be selected
[3]
  effect on macromolecular synthesis (DNA, RNA, protein): Several key biosynthetic processes were simultaneously inhibited
[4]
  effect on membrane potential: dissipated the membrane potential

## CCCCCCCCOc1cc(O)cc(O)c1C(=O)C(C)CC (stereo not drawn) [Compound 2e, 1-(2,4-Dihydroxy-6-(octyloxy)phenyl)-2-methylbutan-1-one]
[5]
  IC50: > 500 µM
[6]
  IC50: 30 to 60 µM

## CN[C@H](CC(C)C)C(=O)N[C@H]1C(=O)N[C@@H](CC(N)=O)C(=O)N[C@H]2C(=O)N[C@H]3C(=O)N[C@H](C(=O)N[C@H](C(=O)O)c4cc(O)cc(O)c4-c4cc3ccc4O)[C@H](O)c3ccc(c(Cl)c3)Oc3cc2cc(c3O[C@@H]2O[C@H](CO)[C@@H](O)[C@H](O)[C@H]2O[C@H]2C[C@](C)(N)[C@H](O)[C@H](C)O2)Oc2ccc(cc2Cl)[C@H]1O [vancomycin, reference compound]
[2]
  type of killing (bactericidal / bacteriostatic): either bacteriostatic or slowly bactericidal
[4]
  effect on membrane potential: failed to affect the membrane potential

## C=CCOc1ccccc1/C=C/C(=O)c1ccc(O)cc1O [Compound 8a, (E)-3-(2-(Allyloxy)phenyl)-1-(2,4-dihydroxyphenyl)prop-2-en-1-one]
[2]
  type of killing (bactericidal / bacteriostatic): rapidly bactericidal
[12]
  frequency of spontaneous mutants: could not be selected
[3]
  effect on macromolecular synthesis (DNA, RNA, protein): Several key biosynthetic processes were simultaneously inhibited
[5]
  IC50: > 500 µM
[6]
  IC50: 250 to 500 µM
